According to ChEMBL document CHEMBL3243952, “Antagonists of vitamin B6. Simultaneous and stepwise modification of the 2 and 4 positions” (J Med Chem, 1977):
Activity calls are given as the source filed them. The calls are words filed in the database; no cut-off is given here.

Tests used:
TA3 [1] = assay: Growth inhibition of mouse TA3 cells after 3 days incubation in presence of 10^-5 M pyridoxal; type: functional
In short: (§1)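 Mouse mammary adenocarcinoma TA3 cells were grown in stationary upright tubes with 10% horse serum and pyridoxal at 10⁻⁷ M (minimal growth) or 10⁻⁵ M. The inoculum was 50 000 cells, with compound added in an equal volume of medium. Cells were incubated for 3 days, and growth was read by protein assay. Five tubes were used per concentration, with repeats for active compounds. The 50% inhibitory concentration was derived.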

TA3 [2] = assay: Growth inhibition of mouse TA3 cells after 3 days incubation in presence of 10^-7 M pyridoxal; type: functional; settings: for IC50: Mus musculus, TA3, 72 h, read-out: ID50 (the source's name); in short: as §1
TA3 [3] = assay: Growth inhibition of mouse TA3 cells at 10^-4 M after 3 days incubation in presence of 10^-7 M pyridoxal; type: functional
Pyridoxal kinase = target: T1, Pyridoxal kinase (Homo sapiens, UniProt O00764); assay: Noncompetitive inhibition of pyridoxal phosphokinase (unknown origin) using ATP-gamma-[32P]
T1 sequence (O00764 whole entry): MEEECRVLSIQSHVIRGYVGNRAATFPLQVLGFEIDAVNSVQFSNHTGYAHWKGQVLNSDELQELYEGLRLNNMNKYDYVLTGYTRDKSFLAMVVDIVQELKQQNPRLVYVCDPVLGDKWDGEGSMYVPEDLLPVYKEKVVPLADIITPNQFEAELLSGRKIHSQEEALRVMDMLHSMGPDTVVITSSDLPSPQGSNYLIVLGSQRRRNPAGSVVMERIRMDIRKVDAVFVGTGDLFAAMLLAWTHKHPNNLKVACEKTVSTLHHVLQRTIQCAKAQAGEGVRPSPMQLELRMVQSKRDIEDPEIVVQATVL

Row | Structure (SMILES) | ID50 (TA3 [1]) | IC50 (TA3 [2]) [µM] | inhibition (TA3 [1]) | further results
1 | C=Cc1ncc(CO)c(C=C)c1O.Cl | 3.2 ×10⁻⁵ M | 6.8 | – | –
2 | C=Cc1ncc(COP(=O)(O)O)c(C)c1O | 1.8 ×10⁻⁴ M | – | – | ID50 (TA3 [2]): 3.8 ×10⁻⁵ M
3 | Cc1c(CO)cnc(/C=N/O)c1O | – | – | – | inhibition (INH) (TA3 [3]): 40%
4 | Cc1c(CO)cnc(/C=N/NC(N)=S)c1O | – | 2.7 | Active | –
5 | C=Cc1ncc(CO)c(C)c1O.Cl | 3.2 ×10⁻⁵ M | 3 | – | Ki (Pyridoxal kinase): 68.1 µM
6 | C=Cc1ncc(CO)c(CO)c1O | – | 9.4 | Active | –
7 | Cc1c(CO)cnc(CO)c1O | – | – | – | inhibition (TA3 [3]): inactive
8 | C=Cc1c(CO)cnc(C)c1O | – | 0.0025 | inactive | –
9 | C=Cc1ncc(COP(=O)(O)O)c(C=C)c1O | – | – | – | inhibition (TA3 [3]): inactive
10 | Cc1ncc(CO)c(C)c1O | – | – | inactive | ID50 (TA3 [2]): 6.8 ×10⁻⁸ M
11 | Cc1c(CO)cnc(C=O)c1O | 1.6 ×10⁻⁴ M | – | – | ID50 (TA3 [2]): 6 ×10⁻⁵ M
12 | C=Cc1c(CO)cnc(CO)c1O | – | – | – | inhibition (TA3 [3]): inactive
